Values after ≈ are worked out from the molar mass of the structure shown.
Legend:
Format in all cases: functional
[1] = system: Mycobacterium tuberculosis; assay: Antitubercular activity against Mycobacterium tuberculosis H37Rv by microdilution method
Procedure, shortened: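 Agar microdilution: serial two-fold compound dilutions in 7H10 agar, with H37Rv as test organism. MIC was the concentration completely inhibiting growth and colony-forming ability of M. tuberculosis.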

[2] = system: Mycobacterium tuberculosis; assay: Antitubercular activity against Mycobacterium tuberculosis H37Rv by MABA assay
[3] = Selectivity index, IC50 for vero cells to MIC for Mycobacterium tuberculosis H37Rv
[4] = system: Mycobacterium tuberculosis; assay: Antitubercular activity against Mycobacterium tuberculosis H37Rv by BACTEC method
Procedure, shortened: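 Radiometric BACTEC 12B (7H12) broth; compounds from 1 mg/mL DMSO stock, DMSO-only controls, isoniazid and rifampin references. H37Rv inoculated at 10⁴–10⁵ CFU/mL, plus 1:100-diluted inoculum control. Incubated at 37 °C with daily GI readings until the 1:100 control reached GI 30. MIC was the concentration giving a final GI below the 1:100 control ([…] inhibition).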

Row | SMILES | MIC [1] [µg/mL] | MIC [2] [µg/mL] | Selectivity index [3] | MIC [4] [µg/mL]
1 | COc1ccc(C(c2ccc(OCCN3CCCCC3)cc2)c2cc3ccccc3c3ccccc23)cc1 (centres undefined) | 6.25 (≈ 12.5 µM) | 6.25 (≈ 12.5 µM) | 10 | 6.25 (≈ 12.5 µM)
2 | COc1ccc(Cc2ccc(OCCN3CCCCC3)cc2)cc1 | > 25 | > 25 |  | 
3 | CN(C)CCOc1ccc(C(c2ccc(O)cc2)c2cc3ccccc3c3ccccc23)cc1 (centres undefined) | 12.5 (≈ 27.9 µM) | 25 (≈ 55.9 µM) |  | 12.5 (≈ 27.9 µM)
4 | CCN(CC)CCOc1ccc(C(c2ccc(OC)cc2)c2cccnc2)cc1 (centres undefined) | > 25 | > 25 |  | 12.5 (≈ 32 µM)
5 | COc1ccc(C(c2ccc(OCCN3CCCC3)cc2)c2cc3ccccc3c3ccccc23)cc1 (centres undefined) | 6.25 (≈ 12.8 µM) | 6.25 (≈ 12.8 µM) | 20 | 6.25 (≈ 12.8 µM)
6 | COc1ccc(C(c2ccc(OCCN3CCCCC3)cc2)c2cccnc2)cc1 (centres undefined) | > 25 | > 25 |  | 12.5 (≈ 31.1 µM)
7 | COc1ccc(C(c2ccc(OCCN3CCCC3)cc2)c2cn(S(=O)(=O)c3ccccc3)c3ccccc23)cc1 (centres undefined) | 12.5 (≈ 22.1 µM) | 12.5 (≈ 22.1 µM) |  | 
8 | CCN(CC)CCOc1ccc(C(c2ccc(OC)cc2)c2cc3ccccc3c3ccccc23)cc1 (centres undefined) | 6.25 (≈ 12.8 µM) | 6.25 (≈ 12.8 µM) | 20 | 6.25 (≈ 12.8 µM)
9 | COc1ccc(C(c2ccc(OCCN(C)C)cc2)c2cccnc2)cc1 (centres undefined) | > 25 | > 25 |  | 
10 | CCN(CC)CCOc1ccc(C(c2ccc(O)cc2)c2cc3ccccc3c3ccccc23)cc1 (centres undefined) | 12.5 (≈ 26.3 µM) | 25 (≈ 52.6 µM) |  | 12.5 (≈ 26.3 µM)
11 | COc1ccc(C(c2ccc(OCCN3CCCCCC3)cc2)c2cn(S(=O)(=O)c3ccccc3)c3ccccc23)cc1 (centres undefined) | 12.5 (≈ 21 µM) | 12.5 (≈ 21 µM) |  | 12.5 (≈ 21 µM)
12 | COc1ccc(C(c2ccc(OCCN(C)C)cc2)c2cc3ccccc3c3ccccc23)cc1 (centres undefined) | 25 (≈ 54.2 µM) | 25 (≈ 54.2 µM) |  | 12.5 (≈ 27.1 µM)
13 | COc1ccc(C(c2ccc(OCCN(C)C)cc2)c2cn(S(=O)(=O)c3ccccc3)c3ccccc23)cc1 (centres undefined) | > 12.5 | > 25 |  | 
14 | COc1ccc(Cc2ccc(OCCN(C)C)cc2)cc1 | > 25 | > 25 |  | 
15 | COc1ccc(C(c2ccc(OCCN(C)C)cc2)c2c3ccccc3cc3ccccc23)cc1 (centres undefined) | 12.5 (≈ 27.1 µM) | 12.5 (≈ 27.1 µM) |  | 
16 | CCN(CC)CCOc1ccc(C(c2ccc(OC)cc2)c2cn(S(=O)(=O)c3ccccc3)c3ccccc23)cc1 (centres undefined) | 12.5 (≈ 22 µM) | 12.5 (≈ 22 µM) |  | 
17 | COc1ccc(C(c2ccc(OCCN3CCCCC3)cc2)c2cn(S(=O)(=O)c3ccccc3)c3ccccc23)cc1 (centres undefined) | 6.25 (≈ 10.8 µM) | 6.25 (≈ 10.8 µM) | 10 | 6.25 (≈ 10.8 µM)
18 | COc1ccc(C(c2ccc(OCCN3CCCC3)cc2)c2cccnc2)cc1 (centres undefined) | > 25 | > 25 |  | 12.5 (≈ 32.2 µM)
19 | Oc1ccc(C(c2ccc(OCCN3CCCCC3)cc2)c2cc3ccccc3c3ccccc23)cc1 (centres undefined) | 12.5 (≈ 25.6 µM) | 25 (≈ 51.3 µM) |  | 12.5 (≈ 25.6 µM)

Reference: ChEMBL document CHEMBL1143790, “Effect of substituents on diarylmethanes for antitubercular activity” (2007)
